In PubChem BioAssay AID504826 (Southern Research Specialized Biocontainment Screening …, 2011):

Each compound was assayed on HEp-2 viability, luminescence (CellTiter-Glo) (assay: HEp-2 cell cytotoxicity, dose response, cytotoxicity control for RSV antiviral project, synthesized compounds, set 9 (AID 504826)).
In short: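 Assay system: uninfected HEp-2 human cells, ATP-based viability. Input: 10,595 cells/well. Times: compound exposure six days at 37 °C, 5% CO2. Technique: ATP luminescence (CellTiter-Glo). Controls: cell-only wells as 100% viability reference. Compound dosing: Eight-point twofold dilution series, 0.5% DMSO final. Evaluation: % viability and fitted CC50. Replicates: triplicate.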
In the case of `Cc1ccc(C)c(NC(=O)[C@@H]2CCCN2S(=O)(=O)c2cccc3cccnc23)c1`, the CC50 is reported as 25 µM. `COCCCNC(=O)c1ccc(Cn2c(=O)c3ccccc3n(Cc3ccc(C(F)(F)F)cc3)c2=O)cc1` gave a CC50 of 95.7 µM. Compound `COCCCNC(=O)c1ccc(Cn2c(=O)c3ccccc3n(Cc3ccc(Br)cc3)c2=O)cc1` has a CC50 of 126 µM. `COCCCNC(=O)c1ccc(Cn2c(=O)c3ccccc3n(Cc3ccc(C)c(C(F)(F)F)c3)c2=O)cc1` was tested, and the CC50 was 75.2 µM. With `COCCCNC(=O)c1ccc(Cn2c(=O)c3ccccc3n(Cc3ccc([N+](=O)[O-])cc3)c2=O)cc1` the CC50 was 115 µM. Work on `COCCCNC(=O)c1ccc(Cn2c(=O)c3ccccc3n(Cc3ccc(OC)cc3)c2=O)cc1` yielded a CC50 of 121 µM. Compound `COc1ccccc1CNC(=O)C1CCN(S(=O)(=O)c2cccc3nonc23)CC1` has a CC50 of 146 µM.
